Assay results taken from ChEMBL document CHEMBL1132401, “Glycosylation of fluoroquinolones through direct and oxygenated polymethylene linkages as a sugar-mediated active transport system for antimicrobials” (1999).
≈ marks a conversion by molar mass, not a printed value.

Assays:
Escherichia coli [1] = test: Minimum concentration required to prevent the growth of cipro resistant (Cipro-R) Escherichia coli strain A3529; type: functional; conditions: Escherichia coli; read-out: MIC
Summary of the method: (§1)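 Agar dilution susceptibility testing per NCCLS guidelines, covering clinical isolates (including resistant phenotypes) and nonresistant ATCC stock strains as controls. Plates read after 19–24 h of incubation. MIC reported in μg/mL.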

Klebsiella pneumoniae = test: Minimum concentration required to prevent the growth of cipro resistant (Cipro-I) Klebsiella pneumoniae strain AM; type: functional
Summary of the method: (§2)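 Agar dilution susceptibility testing per NCCLS guidelines against resistant clinical isolates, with nonresistant ATCC stock strains run as controls. Plates were read at 19–24 h of incubation. MIC reported in µg/mL.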

Escherichia coli [2] = test: Minimum concentration required to prevent the growth of cipro resistant (Cipro-R) Escherichia coli strain AA; type: functional; conditions: Escherichia coli; read-out: MIC; summary of the method: as §1
Escherichia coli [3] = test: Minimum concentration required to prevent the growth of cipro resistant (Cipro-R) Escherichia coli strain A3228; type: functional; summary of the method: as §1
[4] = test system: Staphylococcus epidermidis; test: (§3) Minimum concentration required to prevent the growth of multiply resistant Staphylococcus epidermidis (MRSE) coag.-neg. Staph. A0244; type: functional; summary of the method: as §2
Enterococcus faecalis [5] = test: Minimum concentration required to prevent the growth of high level gentamicin and beta- lactamase resistant (HLGR, BLA+) Enterococcus faecalis strain A0089; type: functional; summary of the method: as §2
Enterococcus faecalis [6] = test: Minimum concentration required to prevent the growth of high level gentamicin and beta- lactamase resistant (HLGR, BLA+) Enterococcus faecalis strain A0090; type: functional; summary of the method: as §2
Enterococcus faecalis [7] = test: Minimum concentration required to prevent the growth of vancomycin resistant (VanB) Enterococcus faecalis strain A1081; type: functional; summary of the method: as §2
Enterococcus faecalis [8] = test: Minimum concentration required to prevent the growth of vancomycin resistant (VanA) Enterococcus faecalis strain A0401; type: functional; summary of the method: as §2
Staphylococcus aureus [9] = test: Minimum concentration required to prevent the growth of multiply resistant (MRSA) Staphylococcus aureus strain A0170; type: functional; summary of the method: as §2
[10] = test system: Staphylococcus epidermidis; test: Minimum concentration required to prevent the growth of multiply resistant Staphylococcus epidermidis (MRSE) and cipro resistant (Cipro-R) coag.-neg. Staph. A0248; type: functional; summary of the method: as §2
Staphylococcus aureus [11] = test: Minimum concentration required to prevent the growth of multiply resistant (MRSA) and cipro resistant (Cipro-R) Staphylococcus aureus strain A2043; type: functional; summary of the method: as §2
Staphylococcus aureus [12] = test: Minimum concentration required to prevent the growth of multiply resistant (MRSA) and cipro resistant (Cipro-R) Staphylococcus aureus strain A2800; type: functional; summary of the method: as §2
Pseudomonas aeruginosa [13] = test: Minimum concentration required to prevent the growth of Pseudomonas aeruginosa strain 28245; type: functional; summary of the method: as §1
Listeria monocytogenes [14] = test: Minimum concentration required to prevent the growth of Listeria monocytogenes strain A0182; type: functional; summary of the method: as §1
Enterococcus faecalis [15] = test: Minimum concentration required to prevent the growth of nonresistant stock strain Enterococcus faecalis 29212 from American Type Culture Collection (ATCC); type: functional; summary of the method: as §2
Enterococcus faecium [16] = test: Minimum concentration required to prevent the growth of vancomycin resistant (VanA) Enterococcus faecium strain A1745; type: functional; summary of the method: as §2
[17] = test system: Staphylococcus epidermidis; test: Minimum concentration required to prevent the growth of multiply resistant Staphylococcus epidermidis (MRSE) coag.-neg. Staph. A0245; type: functional; summary of the method: as §2
Enterococcus faecalis [18] = test: Minimum concentration required to prevent the growth of vancomycin resistant (VanA) Enterococcus faecalis strain A0402; type: functional; conditions: Enterococcus faecalis; read-out: MIC; summary of the method: as §2
Enterococcus faecalis [19] = test: Minimum concentration required to prevent the growth of vancomycin resistant (VanB) Enterococcus faecalis strain A1079; type: functional; summary of the method: as §2
Enterococcus faecalis [20] = test: Minimum concentration required to prevent the growth of nonresistant stock strain Enterococcus faecalis 51299 from American Type Culture Collection (ATCC); type: functional; conditions: Enterococcus faecalis; read-out: MIC; summary of the method: as §2
Escherichia coli [21] = test: Minimum concentration required to prevent the growth of nonresistant stock Escherichia coli strain 25922 from American Type Culture Collection (ATCC); type: functional; conditions: ATCC25922; summary of the method: as §1
Enterococcus faecium [22] = test: Minimum concentration required to prevent the growth of vancomycin resistant (VanB) Enterococcus faecium strain A0803; type: functional; summary of the method: as §2
[23] = test system: Staphylococcus epidermidis; test: Minimum concentration required to prevent the growth of multiply resistant Staphylococcus epidermidis (MRSE) and cipro resistant (Cipro-R) coag.-neg. Staph. A0247; type: functional; summary of the method: as §2
Listeria monocytogenes [24] = test: Minimum concentration required to prevent the growth of Listeria monocytogenes strain A0183; type: functional; summary of the method: as §1
Klebsiella oxytoca = test: Minimum concentration required to prevent the growth of cipro resistant (Cipro-R) Klebsiella oxytoca strain A3530
Enterococcus faecium [25] = test: Minimum concentration required to prevent the growth of vancomycin resistant (VanB) Enterococcus faecium strain A1087; type: functional; summary of the method: as §2
Pseudomonas aeruginosa [26] = test: Minimum concentration required to prevent the growth of Pseudomonas aeruginosa strain 28215; type: functional; conditions: Pseudomonas aeruginosa; read-out: MIC; summary of the method: as §1
Enterococcus faecium [27] = test: Minimum concentration required to prevent the growth of vancomycin resistant (VanA) Enterococcus faecium strain A2320; type: functional; summary of the method: as §2
Enterococcus faecium [28] = test: Minimum concentration required to prevent the growth of nonresistant stock strain Enterococcus faecium 19434 from American Type Culture Collection (ATCC); type: functional; summary of the method: as §1
Staphylococcus aureus [29] = test: Minimum concentration required to prevent the growth of multiply resistant (MRSA) Staphylococcus aureus strain A0171; type: functional; summary of the method: as §2
Staphylococcus aureus [30] = test: Minimum concentration required to prevent the growth of nonresistant stock strain Staphylococcus aureus 29213 from American Type Culture Collection (ATCC)
[31] = test system: Staphylococcus epidermidis; test: as §3
Staphylococcus aureus [32] = test: Minimum concentration required to prevent the growth of nonresistant stock strain Staphylococcus aureus 29213 from American Type Culture Collection (ATCC); remark: listed apart in the source
[33] = Klebsiella pneumoniae, read-out: MIC
[34] = Staphylococcus epidermidis, read-out: MIC
[35] = Enterococcus faecalis, read-out: MIC
[36] = Staphylococcus aureus, read-out: MIC
[37] = Listeria monocytogenes, read-out: MIC
[38] = Enterococcus faecium, read-out: MIC

In the case of `O=C(O)c1cn(C2CC2)c2cc(N3CCN(C4OC(CO)C(O)C(O)C4O)CC3)c(F)cc2c1=O` (stereo in doubt; form 1), the MIC (Escherichia coli [1]) is reported as 32 µg/mL (≈ 64.8 µM), the MIC (Klebsiella pneumoniae; [33]) is reported as 2 µg/mL (≈ 4.05 µM) and the MIC (Escherichia coli [2]) is reported as 8 µg/mL (≈ 16.2 µM). It also gave an MIC (Escherichia coli [3]) greater than 32 µg/mL, an MIC [4, 34] of 1 µg/mL (≈ 2.03 µM) and an MIC (Enterococcus faecalis [5]; [35]) of 2 µg/mL (≈ 4.05 µM). It also gave an MIC (Enterococcus faecalis [6]) of 1 µg/mL (≈ 2.03 µM), an MIC (Enterococcus faecalis [7]; [35]) of 0.5 µg/mL (≈ 1.01 µM) and an MIC (Enterococcus faecalis [8]; [35]) of 2 µg/mL (≈ 4.05 µM). For the same molecule, the MIC (Staphylococcus aureus [9]; [36]) was 0.5 µg/mL (≈ 1.01 µM), the MIC [10] was greater than 32 µg/mL and the MIC (Staphylococcus aureus [11]) was greater than 32 µg/mL. It also gave an MIC (Staphylococcus aureus [12]) greater than 32 µg/mL, an MIC (Pseudomonas aeruginosa [13]) of 1 µg/mL (≈ 2.03 µM) and an MIC (Listeria monocytogenes [14]; [37]) of 2 µg/mL (≈ 4.05 µM). For the same molecule, the MIC (Enterococcus faecalis [15]) was 1 µg/mL (≈ 2.03 µM), the MIC (Enterococcus faecium [16]) was greater than 32 µg/mL and the MIC [17, 34] was 0.5 µg/mL (≈ 1.01 µM). It also gave an MIC (Enterococcus faecalis [18]) of 2 µg/mL (≈ 4.05 µM), an MIC (Enterococcus faecalis [19]) of 1 µg/mL (≈ 2.03 µM) and an MIC (Enterococcus faecalis [20]) of 0.5 µg/mL (≈ 1.01 µM). It also gave an MIC (Escherichia coli [21]) of less than 0.03 µg/mL, an MIC (Enterococcus faecium [22]; [38]) of 4 µg/mL (≈ 8.11 µM) and an MIC [23] greater than 32 µg/mL. The MIC (Listeria monocytogenes [24]; [37]) was 2 µg/mL (≈ 4.05 µM), the MIC (Klebsiella oxytoca) was 8 µg/mL (≈ 16.2 µM) and the MIC (Enterococcus faecium [25]; [38]) was 4 µg/mL (≈ 8.11 µM). For the same molecule, the MIC (Pseudomonas aeruginosa [26]) was 0.25 µg/mL (≈ 0.507 µM), the MIC (Enterococcus faecium [27]) was greater than 32 µg/mL and the MIC (Enterococcus faecium [28]; [38]) was 8 µg/mL (≈ 16.2 µM). For the same molecule, the MIC (Staphylococcus aureus [29]; [36]) was 0.5 µg/mL (≈ 1.01 µM).

`Cl.O=C(O)c1cn(C2CC2)c2cc(N3CCNCC3)c(F)cc2c1=O` [CIPROFLOXACIN HYDROCHLORIDE] gave an MIC (Klebsiella pneumoniae) of 2 µg/mL, an MIC (Klebsiella pneumoniae; [33]) of 2 µg/mL and an MIC (Staphylococcus aureus [30]) of 0.5 µg/mL. The MIC [4] was 1 µg/mL, the MIC (Enterococcus faecalis [5]) was 1 µg/mL and the MIC (Enterococcus faecalis [5]; [35]) was 2 µg/mL. It also gave an MIC (Enterococcus faecalis [6]) of 1 µg/mL, an MIC (Enterococcus faecalis [7]) of 0.5 µg/mL and an MIC (Enterococcus faecalis [7]; [35]) of 0.5 µg/mL. The MIC (Enterococcus faecalis [8]) was 1 µg/mL, the MIC (Enterococcus faecalis [8]; [35]) was 2 µg/mL and the MIC (Staphylococcus aureus [9]) was 0.5 µg/mL. The MIC (Staphylococcus aureus [9]; [36]) was 0.25 µg/mL, the MIC (Pseudomonas aeruginosa [13]; Pseudomonas aeruginosa, read-out: MIC) was 1 µg/mL and the MIC (Listeria monocytogenes [14]) was 1 µg/mL. It also gave an MIC (Listeria monocytogenes [14]; [37]) of 1 µg/mL, an MIC (Enterococcus faecalis [15]) of 1 µg/mL and an MIC [31] of 1 µg/mL. For the same molecule, the MIC [17] was 0.5 µg/mL, the MIC [17, 34] was 0.5 µg/mL and the MIC (Enterococcus faecalis [18]) was 1 µg/mL. For the same molecule, the MIC (Enterococcus faecalis [19]) was 1 µg/mL, the MIC (Enterococcus faecalis [20]) was 1 µg/mL and the MIC (Enterococcus faecium [22]) was 2 µg/mL. For the same molecule, the MIC (Enterococcus faecium [22]; [38]) was 2 µg/mL, the MIC (Listeria monocytogenes [24]) was 1 µg/mL and the MIC (Listeria monocytogenes [24]; [37]) was 1 µg/mL. For the same molecule, the MIC (Enterococcus faecium [25]) was 4 µg/mL, the MIC (Enterococcus faecium [25]; [38]) was 4 µg/mL and the MIC (Staphylococcus aureus [32]) was 0.5 µg/mL. The MIC (Enterococcus faecium [28]) was 8 µg/mL, the MIC (Enterococcus faecium [28]; [38]) was 8 µg/mL and the MIC (Staphylococcus aureus [29]) was 0.5 µg/mL. For the same molecule, the MIC (Staphylococcus aureus [29]; [36]) was 0.5 µg/mL.
